# Experimental data: ChEMBL document CHEMBL4513216, “Probing the Open Global Health Chemical Diversity Library for Multistage-Active Starting Points for Next-Generation Antimalarials” (ACS Infect Dis, 2020)
# Test: Toxicity liver stage against HepG2, at 10uM
# Assay type: cell-based
# Parameters: test concentration 10 uM, cell line HepG2-A16-CD81EGFP
# Conditions: human, HepG2-A16-CD81EGFP cells; read-out: INHIBITION
# Outline: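 Uninfected HepG2-A16-CD81EGFP cells, 3 × 10^3 per well, 1536-well, plated on prespotted compound at 10 μM final, parasite-free screening media added to match infected plates; puromycin 10 μM positive, DMSO 0.5% negative; run in parallel with 48 h PbLuc assay at 37 °C, 5% CO2; viability by CellTiter-Glo luminescence, normalized to controls.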
row,SMILES,cytotoxicity at 10 µM
1,Cc1cnn(CC2CCCN2Cc2nnc(C)o2)c1 (centres undefined),-11.2%
2,CCn1cc2c(n1)CN(CC1CC1)CC2COCC1CC1 (centres undefined),-1.26%
3,Cc1ccc([C@H]2CN(C(C)C)C[C@@H]2NS(=O)(=O)N2CCOCC2)o1,-1.01%
4,O=C(Cc1cccnc1)N1CCC2(CC1)CCN(C1CCOC1)C2 (centres undefined),-2.52%
5,CC(C)(C)c1nnnn1CC(=O)N(CCC#N)c1ccccc1,-14.2%
6,CCn1cc(CN2C[C@@H]3CCCN3C[C@@H]2CCSC)cn1,-13.9%
7,Cc1ncc(C(=O)N2CCCN(Cc3ccccc3F)CC2)c(O)n1,0.903%
8,CCNC(=O)NCCCn1nc2ccccn2c1=O,-18.2%
9,c1cncc(CNc2ccc3nc(C4CCNCC4)nn3c2)c1,-108%
10,CCS(=O)(=O)N1CCC2(CCC(N3CCCC3)c3ccccc32)CC1 (centres undefined),0.257%
11,CN(Cc1cnn(C)c1)C(=O)NC1CCN(Cc2ccccn2)CC1,-2.35%
12,c1c[nH]c2nc(C3CCCNC3)nc-2c1 (centres undefined),8.35%
13,Cc1ccc(N2CCO[C@H]3CN(Cc4ccoc4)C[C@H]32)nn1,-70.7%
14,c1ccc(CN2CCC(NCCSc3ncn[nH]3)C2)cc1 (centres undefined),-2.76%
15,Cc1cc(-c2nccn2CCN2CCCCC2CO)oc1C (centres undefined),0.264%
16,COc1cccc(C(=O)N2C[C@@H](c3ccccc3)[C@@H]3NCCCC[C@@H]32)c1,-14.1%
17,Nc1cc2c(nn1)CCN(C(=O)Cc1ccc3c(c1)CCO3)C2,5.52%
18,CCCc1noc(CCCC(=O)N2CCCC(n3ccnc3C)C2)n1 (centres undefined),-2.5%
19,CCC[C@@H]1CN(C(=O)c2ccccc2-c2ccccc2)C[C@H]1N(C)C,2.16%
20,COC(=O)CNC(=O)CCCn1cnc2ccccc2c1=O,-7.48%
21,O=C1CCN(C(=O)NCCc2c[nH]c3ccc(Cl)cc23)CCN1,4.26%
22,c1cc(-c2nnn3c2COC(CNCc2nccs2)C3)ccn1 (centres undefined),1.94%

row,SMILES,cytotoxicity at 10 µM
1,Cc1nc(C)n(CC2CN(CCCOc3ccc(F)cc3)CCO2)n1 (centres undefined),-4.26%
2,O=C(CCN1CCN(c2ccc3nncn3n2)CC1)NC1CCCC1,-27.5%
3,CN(C)S(=O)(=O)NC1CCCc2c1cnn2-c1ccc(C(C)(C)C)cc1 (centres undefined),42.5%
4,O=C(CNCCn1cccn1)NCC1(c2ccccc2)CCOCC1,-8.27%
5,O=C(NCCc1cccs1)[C@]12COC[C@H]1CN(Cc1ccncc1)C2,-114%
6,CC(=O)N1CC2(CCN(C(=O)c3cccc4[nH]ccc34)CC2)C1,-138%
7,CN(C)C(=O)C1CCC2(CCN(Cc3ccc4ccccc4n3)CC2)O1 (centres undefined),5.09%
8,O=c1ccc2c([nH]1)CCN(S(=O)(=O)c1ccc3c(c1)OCCO3)C2,-3.06%
9,CC(=O)N1CCN(C(=O)NCc2ccc(Cl)s2)CC1,-15.4%
10,O=C(NC[C@@H]1CCCN1)c1cc(COc2cccc(C(F)(F)F)c2)[nH]n1,-8.31%
11,Cc1nc(CNC(=O)c2cc(COc3cccc(F)c3)[nH]n2)n[nH]1,-2.52%
12,Cc1cccc(-n2cc3[nH]c(=O)[nH]n3c2=O)c1,2.48%
13,COc1ccc(C2CCCCCN2S(C)(=O)=O)cc1 (centres undefined),3.86%
14,Cc1cnc(N2C[C@@H]3CN(C4CCOC4)CCC[C@]3(C(=O)O)C2)nc1 (some centres undefined),-111%
15,Cc1ccc(CNC2(Cc3cc(CC(C)C)on3)COC2)o1,-2.07%
16,Cc1cnn(CC2CN(Cc3nc(C4CC4)no3)CCO2)c1 (centres undefined),-4.26%
17,Cc1nn(-c2ccc(C(=O)O)cc2)c2c1C(c1ccsc1)SCC(=O)N2 (centres undefined),0.153%
18,Cc1cccc(OCCSCCn2nc3ccccn3c2=O)c1,6.47%
19,COc1ccc(CN2CCC3(CC2)CCN(c2ncccn2)CC3)cc1,-1.08%
20,CCOc1ccc(Cl)c(C(=O)N2CCN(CC(O)CC)CC2)n1 (centres undefined),-4.85%
21,O=C(c1ccco1)N1CCN(Cc2nc(C3CC3)no2)CC1,5.21%
22,N#Cc1ccc(NCCS(=O)(=O)N2CCc3ccccc32)nc1,-8.69%

row,SMILES,cytotoxicity at 10 µM
1,CC(C)Cn1nccc1NC(=O)CN1CCOC(Cn2cccn2)C1 (centres undefined),-12%
2,CN(C(=O)CCc1cccs1)C1CCCN(C2Cc3ccccc3C2)C1 (centres undefined),-4.49%
3,CC(C)(C)c1n[nH]c(C2CN(C(=O)c3cc(C4CC4)on3)CCO2)n1 (centres undefined),-15.8%
4,CN(Cc1ccccc1)CC1CC2(CO1)CN(Cc1nccs1)C2 (centres undefined),8.88%
5,CN1CCC2(CC1)CN(Cc1ccc(C3CCCCO3)o1)CCCN2C (centres undefined),-5.35%
6,O=C(CC1CCN(c2cccnn2)CC1)Nc1nncs1,1.01%
7,NC(=O)Cc1ccc(NC(=O)C2CCOCC2)cc1,-1.2%
8,Cc1nc2c(c(=O)[nH]1)CCN(C(=O)c1cccc3nccnc13)C2,-16.8%
9,CC(C)CCC1=NC2(CCN(C(=O)N3CCN(C)CC3)CC2)C(=O)N1,-6.08%
10,CCN(CC)Cc1ccc(C(=O)NC2CCc3cc(Cl)ccc32)o1 (centres undefined),-3.81%
11,O=C1CNc2ncnc(Nc3cnn(Cc4cccc(F)c4)c3)c2N1,4.67%
12,CCn1cc(NC(=O)NCC(O)COc2cccc(F)c2)cn1 (centres undefined),-2.86%
13,COCCN1CCc2ncnc(N(C)C)c2CC1,-0.025%
14,COc1cc(CNc2ccc(C)c(Cl)c2)ccc1OCC(N)=O,7.1%
15,COc1ccc(C(=O)C2CCCN(c3cc(OC)ncn3)C2)c(C)c1 (centres undefined),48%
16,Cc1cnc(N2C[C@@H]3[C@@H](C(=O)NCC(C)C)CCS(=O)(=O)[C@@H]3C2)nc1,-155%
17,CN1CCCN(c2ccc(F)cc2CNC(=O)c2cccnc2)CC1,-2.52%
18,Cc1ccc(C(=O)NCCNC(=O)N(C)C(C)c2ccccn2)cc1 (centres undefined),7.97%
19,COc1cc(N2CC[C@H](O)[C@@H]2Cc2cnn(C)c2)ncn1,1.72%
20,Cc1ccc2c(c1)SCC(=O)N2Cc1noc(C2CC2)n1,7.4%
21,CC(C)c1noc(CN2CCN(C(=O)c3ccncc3F)CC2)n1,-10.9%
22,CCN(Cc1ccccc1Cl)Cn1nc(C)c2c(C)onc2c1=O,-2.34%

row,SMILES,cytotoxicity at 10 µM
1,CC(=O)NCc1cc2n(n1)CCN(Cc1ccccc1OC(F)(F)F)C2,-2.84%
2,O=C(NCCc1c[nH]cn1)c1ccc2c(c1)C(=O)N(C1CC1)C2=O,11.7%
3,Cc1ccc(C(=O)N2C[C@@H]3CCCO[C@@H]3[C@H](N(C)Cc3ccco3)C2)o1,5.51%
4,CC1=C[C@@H](CN2CCC(CO)CC2)[C@H](C(C)C)C[C@H]1Cc1nnc(C)o1,8.24%
5,Cc1n[nH]c(CCC(=O)N2CCOC(Cc3ccccc3)C2)c1C (centres undefined),-44.1%
6,O=C(O)c1nnn(-c2ccc(F)c(F)c2)c1-c1ccncc1,3.72%
7,CC(C)C(=O)NS(=O)(=O)c1ccc(C#N)cc1C(F)(F)F,-12.3%
8,NC(=O)CSc1ccccc1NC(=O)C1CCCC1,-135%
9,CC1CCN(S(=O)(=O)NCCCn2cncn2)CC1,-4.91%
10,Cc1ccc(CN2CC[C@@H]3[C@@H](CO[C@H]3CN3CCN(C)CC3)C2)s1,7.57%
11,CCN(CC)C(=O)CN1CCCC1C(=O)N(C)C (centres undefined),12.5%
12,CCNC(=O)NC(C)(C)C(=O)NCCc1csc2ccccc12,-15.5%
13,CCc1ccc(C(=O)N2CCCC(n3cncn3)C2)o1 (centres undefined),-9.78%
14,Cc1ccc(C)c(OCC(=O)NC2CCN(c3ccccn3)CC2)c1,-3.42%
15,Cc1cc(C)c(C(=O)N(C)CCN(C)C(=O)c2[nH]c(C)cc2C)[nH]1,-1.91%
16,O=C(c1ccon1)N1CCc2ncnc(NCc3ccccn3)c2CC1,0.436%
17,CCN1CCN(CCCNC(=O)c2cc3ccc(C)cc3nc2C)CC1,5.33%
18,CN(C)[C@H]1CCCCN(Cc2cnc(NCc3ccccc3)nc2)C1,0.166%
19,COCCC(=O)N1CCCC2(CCCN2Cc2ccccc2F)C1 (centres undefined),8.01%
20,c1cc(CNc2ccc(-c3nc(C4CC4)no3)cn2)no1,1.79%
21,CN(C)C(=O)c1cnc2n1CCN(Cc1ccc3c(c1)OCO3)C2,-69%
22,COc1ncccc1C(=O)N1CCCC1c1nc(-c2ccccc2)no1 (centres undefined),1.75%

row,SMILES,cytotoxicity at 10 µM
1,NC(=O)c1cccc(CNC(=O)NCCOc2ccc(F)c(F)c2)c1,9.77%
2,Cc1nnc(SC2CCN(c3sccc3C#N)C2=O)[nH]1 (centres undefined),7.25%
3,O=C(NCCn1ccnc1)NCc1ccc(N2CCCCCC2)nc1,19%
4,Cc1nn(C)c(C)c1C1CCCN1C(=O)c1ccc(NC2CC2)nc1 (centres undefined),-2.85%
5,CCc1nc(C)c(C(=O)N2C[C@@H]3CC[C@H]2CN(S(=O)(=O)N(C)C)C3)s1,25%
6,O=C(C1CCC1)N1CCC2(CC1)CNCCO2,-4.29%
7,CCCC(=O)NCC(=O)Nc1cc(F)ccc1SCC(F)F,10.8%
8,CCCc1nnc(NCCc2noc(C3CCC3)n2)o1,-8.22%
9,CC(C)(C)OC(=O)N1CCC[C@H](NCC2CCOCC2)C1,-0.678%
10,O=C(N1CCOCC1)[C@@]12CCO[C@@H]1CCN(Cc1ccncc1)C2,-1.2%
11,c1ccc(Cc2noc(CN(Cc3cccs3)CC3CCCO3)n2)cc1 (centres undefined),-5.77%
12,CN1CCCN(S(=O)(=O)c2cn(C)cn2)c2cc(Cl)ccc21,2.14%
13,Cc1nn(CCNC(C)Cn2ccnc2)c(C)c1Cl (centres undefined),-5.19%
14,CC(NC(N)=O)C(=O)NCc1ccnc(Oc2ccc(F)cc2)c1 (centres undefined),8.26%
15,COCCN(Cc1cccc(O)c1)Cc1ccccc1F,4.73%
16,CCN(CC1CCOC1)C(=O)NCc1nnc2n1CCCCC2 (centres undefined),-0.43%
17,Cc1cncc(C2CCN(C(=O)CCc3ccnn3C)CC2)n1,-28.8%
18,Cc1csc(CNC(=O)CCCc2cccs2)n1,-47.1%
19,Cc1ccc(S(C)(=O)=O)cc1C(=O)NS(=O)(=O)c1ccc(Cl)cc1,-13.5%
20,CNC(=O)[C@@]12CCCN(c3ncccn3)[C@@H]1CN(c1ncc(C)cn1)C2,3.97%
21,CO[C@@H]1CCC[C@@H](NC(=O)c2cccc(F)c2)[C@H]1O,1.65%
